Test results: ChEMBL document CHEMBL3784974, “Design and Structural Characterization of Potent and Selective Inhibitors of Phosphatidylinositol 4 Kinase IIIβ” (J Med Chem, 2016)
pIC50: −log10 of the molar value. Active and inactive are the calls of the source. No cut-off for these calls is given here.

What was measured:
[1] = Cytotoxicity against human Huh7.5 cells after 3 days by presto blue assay; assay type: cell-based, Huh-7
How it was run: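 Huh7.5 cells stably infected with J6/JFH1-GLuc, kept in DMEM/10% FBS, glutamine, NEAA, pen/strep at 37 °C, 5% CO2. 10,000 cells/well; serially diluted compound added 1 h after plating; 3-day incubation. Replication read as Gaussia luciferase activity in supernatant; viability by Presto Blue.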

[2] = molecular target: Phosphatidylinositol 4-kinase type 2-alpha (Homo sapiens) (UniProt Q9BTU6); assay: Inhibition of flag-tagged recombinant PI4K2alpha (unknown origin) transfected in HEK293T cells upto 20 uM preincubated for 15 mins followed by addition of cold ATP/gamma32P-ATP measured after 25 mins; assay type: cell-based; conditions: HEK-293T
Sequence of Phosphatidylinositol 4-kinase type 2-alpha (Homo sapiens) (Q9BTU6 whole entry): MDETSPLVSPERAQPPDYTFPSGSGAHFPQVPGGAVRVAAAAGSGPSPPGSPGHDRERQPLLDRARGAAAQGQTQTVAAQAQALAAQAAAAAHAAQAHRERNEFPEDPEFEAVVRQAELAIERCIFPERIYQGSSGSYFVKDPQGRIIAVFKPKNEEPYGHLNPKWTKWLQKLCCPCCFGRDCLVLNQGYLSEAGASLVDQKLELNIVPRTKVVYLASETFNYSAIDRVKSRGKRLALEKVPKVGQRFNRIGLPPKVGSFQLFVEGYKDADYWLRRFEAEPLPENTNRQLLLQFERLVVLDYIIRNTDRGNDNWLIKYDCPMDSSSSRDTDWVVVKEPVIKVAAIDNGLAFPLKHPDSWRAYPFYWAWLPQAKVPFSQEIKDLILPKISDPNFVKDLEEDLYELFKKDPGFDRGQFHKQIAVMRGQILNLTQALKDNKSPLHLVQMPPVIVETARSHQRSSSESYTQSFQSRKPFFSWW
How it was run: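 Enzymes cloned from DNASU plasmids, FLAG-tagged, transfected into HEK293T and FLAG-immunoprecipitated, eluted with FLAG peptide. 15 min inhibitor preincubation, 25 min reaction in 20 mM Bis-Tris propane pH 7.5, 10 mM MgCl2, 0.075 mM Triton X-100, 0.5 mM EGTA, 1 mM DTT, 100 µM PI, 500 ng/µL BSA, 2% DMSO, 10 µM ATP, 2 uCi γ32P-ATP; phosphorimaging.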

[3] = molecular target: Phosphatidylinositol 4,5-bisphosphate 3-kinase catalytic subunit beta isoform (Homo sapiens) (UniProt P42338); assay: Inhibition of N-terminal histidine-tagged recombinant human full length PI3Kbeta expressed in baculovirus infected Sf9 insect cells upto 20 uM preincubated for 15 mins followed by addition of cold ATP/gamma32P-ATP measured after 15 mins
Sequence of Phosphatidylinositol 4,5-bisphosphate 3-kinase catalytic subunit beta isoform (Homo sapiens) (P42338 whole entry, looked up, canonical isoform): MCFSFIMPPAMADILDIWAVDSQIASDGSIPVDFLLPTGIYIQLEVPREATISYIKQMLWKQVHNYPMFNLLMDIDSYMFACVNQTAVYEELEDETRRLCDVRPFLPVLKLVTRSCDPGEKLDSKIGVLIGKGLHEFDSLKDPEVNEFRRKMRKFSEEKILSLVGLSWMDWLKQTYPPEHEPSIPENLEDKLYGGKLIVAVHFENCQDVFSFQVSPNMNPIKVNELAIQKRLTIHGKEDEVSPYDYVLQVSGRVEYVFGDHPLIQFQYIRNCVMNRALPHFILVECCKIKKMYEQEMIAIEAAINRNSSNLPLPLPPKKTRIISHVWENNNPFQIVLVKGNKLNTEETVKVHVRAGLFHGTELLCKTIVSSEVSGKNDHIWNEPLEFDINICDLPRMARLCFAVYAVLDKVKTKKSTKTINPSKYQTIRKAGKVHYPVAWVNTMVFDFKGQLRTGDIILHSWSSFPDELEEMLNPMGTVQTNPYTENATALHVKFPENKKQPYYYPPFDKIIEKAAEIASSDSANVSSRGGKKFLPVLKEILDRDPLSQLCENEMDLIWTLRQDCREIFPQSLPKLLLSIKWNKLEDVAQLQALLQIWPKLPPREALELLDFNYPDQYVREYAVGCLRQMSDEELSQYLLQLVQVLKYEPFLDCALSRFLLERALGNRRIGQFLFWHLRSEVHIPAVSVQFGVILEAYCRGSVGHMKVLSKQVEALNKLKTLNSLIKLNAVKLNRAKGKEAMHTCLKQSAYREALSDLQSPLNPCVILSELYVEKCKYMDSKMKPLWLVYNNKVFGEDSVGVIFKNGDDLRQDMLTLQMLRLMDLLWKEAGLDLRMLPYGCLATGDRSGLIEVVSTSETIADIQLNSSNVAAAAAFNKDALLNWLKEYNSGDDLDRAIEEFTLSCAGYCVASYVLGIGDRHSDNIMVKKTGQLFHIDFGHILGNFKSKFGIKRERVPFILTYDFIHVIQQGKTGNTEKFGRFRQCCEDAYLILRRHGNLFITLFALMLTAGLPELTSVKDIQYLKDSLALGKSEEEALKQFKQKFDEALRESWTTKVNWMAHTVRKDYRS
How it was run: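 PI3Kβ 0.6 nM final; inhibitor preincubated 15 min, reaction 15 min. Final: 50 mM HEPES pH 7.5, 100 mM NaCl, 0.03% CHAPS, 10 mM MgCl2, 1 mM EGTA, 2 mM DTT, 80 µM PIP2 (PIP2:DOPS:DOPC), 500 ng/µL BSA, 2% DMSO, 10 µM ATP, 2 uCi γ32P-ATP; membrane capture, phosphorimaging.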

[4] = molecular target: Phosphatidylinositol 3-kinase catalytic subunit type 3 (Homo sapiens, UniProt Q8NEB9); assay: Inhibition of GST-tagged recombinant human full length VPS34 expressed in baculovirus upto 20 uM preincubated for 15 mins followed by addition of cold ATP/gamma32P-ATP measured after 1 hr in presence of MnCl2
Sequence of Phosphatidylinositol 3-kinase catalytic subunit type 3 (Q8NEB9 whole entry): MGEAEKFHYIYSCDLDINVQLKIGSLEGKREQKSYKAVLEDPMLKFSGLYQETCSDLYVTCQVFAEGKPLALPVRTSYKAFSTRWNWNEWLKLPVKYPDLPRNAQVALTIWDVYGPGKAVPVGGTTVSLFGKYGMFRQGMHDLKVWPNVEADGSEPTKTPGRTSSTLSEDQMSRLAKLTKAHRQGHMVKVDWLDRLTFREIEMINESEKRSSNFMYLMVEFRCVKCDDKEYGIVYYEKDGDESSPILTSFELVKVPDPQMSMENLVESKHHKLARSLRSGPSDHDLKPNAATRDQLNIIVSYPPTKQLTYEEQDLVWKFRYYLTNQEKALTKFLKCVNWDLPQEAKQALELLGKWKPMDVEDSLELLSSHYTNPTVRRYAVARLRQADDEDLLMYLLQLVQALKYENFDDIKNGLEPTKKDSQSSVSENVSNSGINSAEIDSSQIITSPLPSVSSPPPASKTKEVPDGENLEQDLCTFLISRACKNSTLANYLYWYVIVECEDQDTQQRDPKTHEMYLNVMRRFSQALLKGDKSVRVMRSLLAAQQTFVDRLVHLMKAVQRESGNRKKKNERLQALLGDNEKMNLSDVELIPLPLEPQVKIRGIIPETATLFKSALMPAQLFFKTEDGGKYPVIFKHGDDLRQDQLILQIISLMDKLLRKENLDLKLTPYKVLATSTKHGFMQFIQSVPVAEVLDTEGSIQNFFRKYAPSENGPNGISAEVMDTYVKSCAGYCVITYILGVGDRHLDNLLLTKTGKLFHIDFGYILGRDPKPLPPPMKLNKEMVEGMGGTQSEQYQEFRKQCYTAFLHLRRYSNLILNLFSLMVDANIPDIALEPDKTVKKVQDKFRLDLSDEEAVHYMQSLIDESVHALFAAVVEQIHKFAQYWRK
How it was run: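 Radiometric membrane-capture assay, 10 nM purchased vps34, 15 min preincubation with inhibitor, then 1 h reaction. Final: 50 mM HEPES pH 7.5, 0.1% CHAPS, 2mM MnCl2, 1 mM EGTA, 2 mM DTT, 100 µM PI in PI:DOPS:DOPC, 500 ng/µL BSA, 2% DMSO, 10 µM ATP, 2.5 uCi γ32P-ATP; spots washed, phosphorimaged.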

[5] = Inhibition of N-terminal flag-tagged recombinant human full length PI4K3alpha expressed in baculovirus infected Sf21 insect cells preincubated for 15 mins followed by addition of cold ATP/gamma32P-ATP measured after 25 mins
How it was run: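 Purchased PI4KIIIα at 1.2 nM; 15 min inhibitor preincubation, 25 min reaction in 20 mM Bis-Tris propane pH 7.5, 10 mM MgCl2, 0.075 mM Triton X-100, 0.5 mM EGTA, 1 mM DTT, 100 µM PI (PI:DOPS:DOPC), 500 ng/µL BSA, 2% DMSO, 10 µM ATP, 2 uCi γ32P-ATP. Radiolabel captured on nitrocellulose, phosphorimaged.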

[6] = molecular target: T1, Phosphatidylinositol 4,5-bisphosphate 3-kinase catalytic subunit delta isoform (Homo sapiens, UniProt O00329); assay: Inhibition of histidine-tagged recombinant human full length PI3Kdelta expressed in baculovirus preincubated for 15 mins followed by addition of cold ATP/gamma32P-ATP measured after 20 mins in presence of MgCl2
T1 sequence (O00329 whole entry): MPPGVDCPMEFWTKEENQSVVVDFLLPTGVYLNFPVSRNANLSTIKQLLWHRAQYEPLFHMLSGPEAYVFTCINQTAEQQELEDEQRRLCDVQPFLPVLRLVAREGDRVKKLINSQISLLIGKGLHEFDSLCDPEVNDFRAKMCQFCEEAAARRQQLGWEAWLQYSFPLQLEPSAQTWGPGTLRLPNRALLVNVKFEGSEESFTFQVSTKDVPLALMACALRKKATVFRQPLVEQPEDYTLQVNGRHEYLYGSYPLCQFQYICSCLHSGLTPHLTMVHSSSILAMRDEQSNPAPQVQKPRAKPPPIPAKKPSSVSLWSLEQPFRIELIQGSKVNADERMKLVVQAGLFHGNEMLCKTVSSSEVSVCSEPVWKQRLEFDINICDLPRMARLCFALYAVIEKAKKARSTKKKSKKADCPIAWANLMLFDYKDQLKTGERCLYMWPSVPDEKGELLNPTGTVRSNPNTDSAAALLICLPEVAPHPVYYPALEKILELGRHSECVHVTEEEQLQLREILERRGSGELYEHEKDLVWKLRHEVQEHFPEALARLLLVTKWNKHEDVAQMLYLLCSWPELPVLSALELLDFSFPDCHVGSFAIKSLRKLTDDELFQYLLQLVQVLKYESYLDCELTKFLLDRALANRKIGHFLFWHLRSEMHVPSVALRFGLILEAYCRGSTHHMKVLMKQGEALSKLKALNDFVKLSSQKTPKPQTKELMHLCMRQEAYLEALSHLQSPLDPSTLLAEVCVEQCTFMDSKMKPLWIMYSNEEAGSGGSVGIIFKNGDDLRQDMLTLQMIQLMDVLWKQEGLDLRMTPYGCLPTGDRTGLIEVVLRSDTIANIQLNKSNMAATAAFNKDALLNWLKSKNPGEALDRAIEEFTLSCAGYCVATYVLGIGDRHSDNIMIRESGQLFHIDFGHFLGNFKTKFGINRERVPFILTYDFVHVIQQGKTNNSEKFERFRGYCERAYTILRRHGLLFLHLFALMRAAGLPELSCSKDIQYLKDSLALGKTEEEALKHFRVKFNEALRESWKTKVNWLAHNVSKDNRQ
How it was run: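 Final: 50 mM HEPES pH 7.5, 100 mM NaCl, 0.03% CHAPS, 10 mM MgCl2, 1 mM EGTA, 2 mM DTT, 80 µM PIP2 (PIP2:DOPS:DOPC), 500 ng/µL BSA, 2% DMSO, 10 µM ATP, 2.5 uCi γ32P-ATP. Nitrocellulose capture, phosphorimaging.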

[7] = Inhibition of GST-tagged recombinant human full length PI4K3beta expressed in insect cells preincubated for 15 mins followed by addition of cold ATP/gamma32P-ATP measured after 30 mins in presence of MgCl2
How it was run: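 Membrane-capture radiometric assay. Purchased enzyme, final 2.5 nM. Enzyme preincubated 15 min with inhibitor (diluted in 10% DMSO), then 30 min reaction. Final: 20 mM Bis-Tris propane pH 7.5, 10 mM MgCl2, 0.075 mM Triton X-100, 0.5 mM EGTA, 1 mM DTT, 100 µM PI in PI:DOPS:DOPC, 500 ng/µL BSA, 2% DMSO, 10 µM ATP, 1 uCi γ32P-ATP. Product spotted on nitrocellulose, washed in 1M NaCl/1% phosphoric acid, phosphorimaged.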

Compound | CC50 at 72 h [1] [nM] | inhibition [2] [%] | inhibition [3] [%] | inhibition [4] | pIC50 [5] | pIC50 [6] | pIC50 [7]
COc1ccc(-c2sc(NC(=O)C3CCCC3)nc2C)cc1S(=O)(=O)Nc1ccc(O)cc1 | 14000 | < 50 | < 50 | inactive | 5.59 | 6.82 | 8.15
COc1ccc(-c2sc(NC(=O)C(C)(C)C)nc2C)cc1S(=O)(=O)Nc1ccc(O)cc1 | 32000 | < 20 | < 20 | inactive | 5.52 | 6.14 | 8.44
